Screens (PubChem BioAssay)
Only some compounds are listed: those with a hit (about 1.9% of all), similar ones and a draw of the others.
Cneo AK release = Cryptococcus neoformans lysis via adenylate kinase release. C. neoformans lysis, adenylate kinase release luminescence, 4 h; normalised: neutral wells 0, clomiphene wells 100. lysis activity, % at 15 µM. 0.2% of 360,000 active. AID 651654;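 active means mean lysis activity across replicates of at least 80%, whatever share of replicates individually reach that level; inactive means mean lysis activity below 80%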
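Assay system: Cryptococcus neoformans yeast cells / Dosing: single-point compound dose / Timing: 4 h at 37 °C static, read 1 h later / Measured by: luminescence of released adenylate kinase using an AK detection reagent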
Ecoli rRNA inh = inhibits bacterial ribosomal RNA function over humanized ribosomes; E. coli WT GFP vs humanized-ribosome RFP mutants, fluorescence, 24 h; active compounds read low; DMSO median 0, no signal -100; GFP signal change (wild-type ribosome), % (test concentration not listed); 1.6% of 350,000 active; AID 720706;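 active means significant combined selectivity score with lowered wild-type GFP, culture density cut under 30%, mutant RFP and density less affected; inactive means any of these conditions unmet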
RAD52 inh = inhibitors of human RAD52 DNA annealing; P43351; recombinant RAD52 DNA annealing, FRET fluorescence; inhibition, % at 18.7 µM; 0.46% of 360,000 active;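 active means every replicate showing at least 50% inhibition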
PglD inh = blocks C. jejuni PglD acetyltransferase activity; inhibition, % at 12.5 µM; purified PglD enzyme, DTNB colorimetric CoA detection; 0.098% of 360,000 active; in the data active means inhibition above about 16%, passing the limit was not always enough
RAD54 inh = blocks human RAD54 Holliday junction branch migration | 0.14% of 360,000 active | FAM/BHQ fluorescence | inhibition, % at 10.4 µM | Q92698;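 active means mean normalized replicate activity at least 40 and at least half of replicates scoring 40 or more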;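 further: 0% = median of neutral control wells and 100% = median of positive control wells; inhibitors cause a drop in the FAM fluorescence signal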
Target sequence (Q92698 whole entry, looked up): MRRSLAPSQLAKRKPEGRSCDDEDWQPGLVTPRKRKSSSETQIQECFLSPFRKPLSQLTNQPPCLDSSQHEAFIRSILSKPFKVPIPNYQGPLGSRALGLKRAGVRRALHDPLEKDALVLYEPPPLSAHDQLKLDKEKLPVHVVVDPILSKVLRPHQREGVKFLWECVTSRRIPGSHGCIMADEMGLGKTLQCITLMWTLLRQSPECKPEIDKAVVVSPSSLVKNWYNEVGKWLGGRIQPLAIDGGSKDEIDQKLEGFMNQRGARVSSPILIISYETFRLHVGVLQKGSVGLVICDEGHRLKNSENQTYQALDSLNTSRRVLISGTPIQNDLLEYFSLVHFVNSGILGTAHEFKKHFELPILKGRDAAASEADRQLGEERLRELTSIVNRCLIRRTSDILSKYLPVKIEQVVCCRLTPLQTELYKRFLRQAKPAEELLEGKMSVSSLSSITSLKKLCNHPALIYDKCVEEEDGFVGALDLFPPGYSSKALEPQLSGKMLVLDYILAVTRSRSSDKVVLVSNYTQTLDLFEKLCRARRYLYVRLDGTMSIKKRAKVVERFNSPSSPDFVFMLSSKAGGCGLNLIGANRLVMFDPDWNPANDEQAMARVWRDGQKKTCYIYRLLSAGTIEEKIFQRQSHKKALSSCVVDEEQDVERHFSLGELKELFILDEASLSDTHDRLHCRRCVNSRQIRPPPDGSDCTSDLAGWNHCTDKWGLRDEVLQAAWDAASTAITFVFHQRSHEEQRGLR
* hit, by the source's call; / = no result shown; ! = a repeat was not active.

SMILES | Cneo AK release | Ecoli rRNA inh | RAD52 inh | PglD inh | RAD54 inh
COc1ccc(CN(C)C[C@@H]2Oc3c(NC(=O)C4CCCCC4)cccc3C(=O)N([C@@H](C)CO)C[C@@H]2C)cc1 | / | 0 | 8 | 1 | -4
CCCC(C)C(=O)Nc1ccc(S(N)(=O)=O)cc1 (stereo not given) | / | 5 | -20 | / | /
COc1cc(OC)c(C2=NOC(C(=O)N3CCc4ccccc4C3)C2)cc1Cl (stereo not given) | -1 | -26* | 10 | 0 | 4
Fc1cccc(CN2[C@@H]3CNC[C@H]2C3c2ccc(-c3ccncc3)cc2)c1 (stereo not given in full) | / | 1 | 65*! | / | /
COc1ccc(-n2cc(CNCCc3nc(C)cc(C)n3)c(-c3ccccc3Cl)n2)cc1 | 94* | -14 | -14 | -2 | 5
CO[C@@H]1CN(C)C(=O)c2ccc(NC(=O)Nc3ccc(Cl)cc3)cc2OC[C@@H](C)NC[C@@H]1C | / | -3 | / | / | /
O=C(O)/C(=C\c1ccc2ccccc2c1)c1cccc2ccccc12 | / | -47* | -11 | / | /
CO[C@@H]1CC[C@@H]2CCOc3ccc(C#N)cc3C(=O)N(C)C[C@@H](c3ccccc3)CC(=O)N(C)C[C@@H]1O2 | 1 | 0 | / | 2 | 7
CC(=O)N1CCC(N(CCN2CCOCC2)C(=O)Nc2ccc(Cl)c(Cl)c2)CC1 | 2 | -40* | -7 | 1 | 3
C[C@@H]1CCCCO[C@@H](CN(C)C(=O)CCC(F)(F)F)[C@@H](C)CN([C@H](C)CO)C(=O)c2cc(NS(=O)(=O)c3cn(C)cn3)ccc2O1 | -3 | 1 | 2 | 3 | -7
Cc1ccc(-c2n[nH]c(=S)n2/N=C/c2cccs2)cc1 | 10 | -33* | -17 | 7 | -3
CCn1c(-c2cc(-c3cccc(OC)c3)nc3ccccc23)n[nH]c1=S | 14 | -44* | -24 | 5 | 4
CCOC(=O)c1sc(NC(=O)CCSC)nc1C | 1 | / | / | 5 | -1
Cc1ccc(C2NC(=O)c3[nH]nc(-c4ccccc4)c32)cc1 (stereo not given) | / | -19* | -2 | / | /
O=C1N[C@H](c2ccccc2)COCc2cnnn2CC[C@H]1Cc1ccc(C(F)(F)F)cc1 | / | 0 | / | / | /
NNC(=O)c1nn(-c2ccc(Cl)cc2)cc1O | 18 | -19* | -7 | 8 | -4
COc1ccc(C(=O)NC(=S)NC(C)c2ccccc2)cc1 (stereo not given) | 4 | -32* | -5 | 1 | 0
COc1ccc(NC(=O)N2CCCCN3[C@H](CO)[C@@H](c4ccc(-c5ccccc5F)cc4)[C@@H]3C2)cc1 | 6 | -40 | 56* | -1 | 7
COc1cc(C(N)=O)cc(Br)c1OCc1ccccc1 | / | -28* | -9 | / | /
CC(C)NC(=O)N(C)C[C@@H]1OCCCC[C@H](C)Oc2ccc(NC(=O)Cc3ccccc3)cc2C(=O)N([C@H](C)CO)C[C@H]1C | 101* | 8 | -9 | -2 | 9
N#Cc1ccc(-c2nc3ccc(Br)cn3c2Cc2ccccc2C(F)(F)F)cc1 | 0 | -8 | -84 | -1 | 1
Cc1noc(C)c1NC(=O)Nc1cccc2c1O[C@@H](CN(C)C(=O)Nc1ccc3c(c1)OCO3)[C@@H](C)CN([C@H](C)CO)C2=O | 5 | -28*! | -10 | -4 | 4
Nc1ccccc1-c1nnn(CC(=O)Nc2ccc3c(c2)OCCO3)n1 | 7 | -25* | -9 | 4 | 2
CCOC(=O)C(=N/O)/C(C)=N/NC(=O)C(=O)Nc1ccc(Cl)cc1 | 2 | -20* | -5 | -3 | 0
Cn1c(=O)c(Cc2ccccc2)c(O)c2ccccc21 | 4 | 0 | -6 | 1 | 1
SMILES | Cneo AK release | Ecoli rRNA inh | RAD52 inh | PglD inh | RAD54 inh
O=C(CCC(F)(F)F)N1CCCC(N2CCN(c3cccc(Cl)c3)CC2)C1 (stereo not given) | 0 | -23* | -8 | -2 | -7
O=C(CN1CCCCCCC1)Nc1ccc(Cl)cc1Cl | / | -53 | 2 | / | /
C[C@@H]1CN([C@H](C)CO)S(=O)(=O)c2ccc(C#CCN(C)C)cc2O[C@H]1CN(C)Cc1ccccc1 | 2 | -5 | 8 | -1 | 2
Cc1cc(C(=O)Nc2cccc3c2O[C@@H](CN(C)S(=O)(=O)c2ccc(F)cc2)[C@H](C)CN([C@@H](C)CO)C3=O)n(C)n1 | 5 | 1 | -4 | -2 | -3
NC(=O)c1ccsc1NC(=O)CSc1ccccc1F | 1 | -16 | -12 | -4 | -5
CCC(=O)N1C[C@@H](C)[C@@H](OC)CN(C)C(=O)c2ccc(NC(=O)C3CC3)cc2OC[C@@H]1C | -5 | 0 | 3 | 0 | -10
CCC(=O)N1[C@H](CO)[C@H](c2ccc(C3=CCCCC3)cc2)[C@H]1CNCC1CCC1 | / | 2 | -12 | / | /
C/C(=N\NC(=O)c1c[nH]c2ccccc12)c1ccc(C)o1 | 0 | / | / | 2 | 58*
Cc1c(C(=O)NNc2c(Cl)cccc2Cl)n(C)oc1=O | / | -22* | -9 | / | /
COC(=O)c1ccc2nc(-c3ccc4c(c3)OCO4)cn2c1 | -16 | 23 | -12 | -4 | 0
COc1ccc2c3c(n(C)c2c1)[C@H](CO)N(Cc1ccc(Cl)cc1)CC31CN(C(=O)NC(C)C)C1 | / | -1 | / | / | /
CC(C)(C)C(=O)N1CCN(CCN2C(=O)c3cccc4cccc(c34)C2=O)CC1 | 0 | 11 | -9 | 2 | 1
CCNC(=O)C[C@@H]1CC[C@H]2[C@H](COc3ccc(NC(=O)Nc4cccc(OC)c4)cc3C(=O)N2C)O1 | -2 | 1 | / | -3 | -6
O=C(COc1ccc([N+](=O)[O-])cc1)NNC(=O)Nc1ccc([N+](=O)[O-])cc1 | 0 | -19* | -11 | 0 | 4
COc1ccc(CN(C)C[C@H]2OCCCC[C@@H](C)Oc3ccc(NS(=O)(=O)c4ccc(Cl)cc4)cc3C(=O)N([C@H](C)CO)C[C@H]2C)cc1 | 1 | 4 | 55* | -2 | -12
CCC/C(=C1/c2ccccc2C(=O)N1c1ccccc1)c1ccc(C=O)o1 | / | -24* | -69 | / | /
COc1ccc(NC(=O)CN(c2ccccc2)S(=O)(=O)c2ccccc2)c(OC)c1 | 0 | -24* | -6 | -2 | -1
COc1cccc(S(=O)(=O)N2C[C@@H]3N[C@H](C2)C3c2ccc(-c3ccccc3OC)cc2)c1 (stereo not given in full) | / | 3 | 56*! | / | /
